Series [1] relates to H. pylori ATCC 43504. Nature of the series: Broth dilution bioassay MIC/MBC, ATCC 43504. Format: cell-based. The following applies: Helicobacter pylori; for MIC: ATCC43504, 48 h; for MBC: ATCC43504, 72 h. (In general: Dilution methods test growth across graded concentrations, often in twofold steps.)
The subject of the next series is H. pylori ATCC 51932. Nature of the series: Broth dilution bioassay MIC/MBC, ATCC 51932. The conditions noted are these: Helicobacter pylori; for MIC: ATCC51932, 48 h; for MBC: ATCC51932, 72 h. The format is cell-based.
A further series deals with H. pylori OX.22. Nature of the series: Broth dilution bioassay MIC/MBC, OX.22. The format is cell-based. The following applies: Helicobacter pylori; for MIC: OX.22, 48 h; for MBC: OX.22, 72 h.
A further series has as its system H. pylori OX.63. Nature of the series: Broth dilution bioassay MIC/MBC, OX.63. Format: cell-based, Helicobacter pylori. The conditions noted are these: for MIC: H. pylori OX.63, broth dilution, 48 h; for MBC: OX.63, 72 h.
Another series has as its system H. pylori OX.64. Nature of the series: Broth dilution bioassay MIC/MBC, OX.64. The following applies: for MIC: H. pylori OX.64, broth dilution, 48 h; for MBC: OX.64, 72 h. The format is cell-based, Helicobacter pylori.
The next series relates to H. pylori OX.67. Nature of the series: Broth dilution bioassay MIC/MBC, OX.67. The format is cell-based, Helicobacter pylori. The conditions noted are these: for MIC: H. pylori OX.67, broth dilution, 48 h; for MBC: OX.67, 72 h.
A further series relates to H. pylori OX.83. Nature of the series: Broth dilution bioassay MIC/MBC, OX.83. The format is cell-based, Helicobacter pylori. The following applies: for MIC: H. pylori OX.83, broth dilution, 48 h; for MBC: OX.83, 72 h.
For series [2], the system named is test strains of H. pylori. Nature of the series: Broth dilution bioassay MIC/MBC, text summary over test strains. The format is cell-based. The following applies: Helicobacter pylori.
The subject of series [3] is H. pylori ATCC 43504. Nature of the series: Time-killing assay. Format: cell-based, Helicobacter pylori. The method in brief:
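H. pylori ATCC 43504 in 10% NBS-supplemented Brucella broth in 96-well plates, by broth microdilution. Inoculum suspension 5×10^6 CFU/mL; DMSO final ≤2.5%. Test compound was used at concentrations from MIC to MBC, alongside an untreated control. Viability was counted by plate colony count at 0, 6, 12, 18, 24, 36 and 48 h.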

The test system of series [4] is H. pylori ATCC 43504 biofilm formation. Nature of the series: Biofilm formation inhibitory assay. The conditions noted are these: 48 h. Format: cell-based, Helicobacter pylori.
In series [5] the test system is H. pylori ATCC 43504. Nature of the series: Effect on morphology. The format is cell-based, Helicobacter pylori.
Series [6] is described as follows: Sulforhodamine cytotoxicity assay, MCF7. The following applies: human, MCF7 cells. The format is cell-based. The method in brief:
(§1)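 Cells were grown in EMEM with 10% FBS, 2 mM L-glutamine, 20 mM HEPES and antibiotics at 37 °C, 5% CO2. Passages were 4–20 for HeLa, MCF7 and Jurkat, and 2–5 for fibroblasts. Seeding per well for 24 h: HeLa 5×10^3, MCF7 and fibroblast 10^4, Jurkat 5×10^4. Test compound (0–200 mg/L, in DMSO) was added for 48 h. Cells were fixed with cold TCA, stained with 0.2% SRB, solubilised in 10 mM Tris and read at 492 nm. Camptothecin was the positive control. Triplicates, three independent experiments.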

Series [7] in a line: Sulforhodamine cytotoxicity assay, Jurkat. The format is cell-based. The conditions noted are these: human, Jurkat cells. The method in brief:
as §1

The nature of series [8]: Sulforhodamine cytotoxicity assay, HeLa. Format: cell-based. The following applies: human, HeLa cells. The method in brief:
as §1

A short description of series [9]: Sulforhodamine cytotoxicity assay, fibroblast. Format: cell-based. The following applies: human, fibroblast cells derived from human foreskins. The procedure, abridged: as §1
Series [10] in a line: Sulforhodamine cytotoxicity assay, text summary over four cell lines. The conditions noted are these: human. The format is cell-based. The method in brief: as §1
Series [11] addresses H. pylori ATCC 43504 urease (Helicobacter pylori, UniProt P69996). Nature of the series: Urease inhibition, salicylate-hypochlorite method. Format: biochemical. The conditions noted are these: for slope ± SE: slope of dose-response curve of percentage of urease inhibition. The method in brief:
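Crude H. pylori ATCC 43504 urease, 0.25 μg (0.04 U), in EDTA–sodium phosphate buffer pH 7.3, was preincubated with test compound at 37 °C for 90 min at 50 rpm. Urea solution (10 mM, as added) was then incubated for 30 min. Ammonia was measured by the salicylate–nitroprusside/alkaline hypochlorite method at 625 nm. Thiourea was the reference inhibitor. IC50 is molar. Triplicates, three independent experiments.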

The mark [12] stands for this setting: Helicobacter pylori, OX.63, 48 h.
[13] abbreviates: Helicobacter pylori, OX.64, 48 h.
Where [14] appears, read: Helicobacter pylori, OX.67, 48 h.
Where [15] appears, read: Helicobacter pylori, OX.83, 48 h.

Values after ≈ are worked out from the molar mass of the structure shown. Values joined by “and” are separate entries in the source; they are usually repeats but may differ in a detail not shown here. Identical values can stand only once.

Sequence of H. pylori ATCC 43504 urease (P69996 whole entry): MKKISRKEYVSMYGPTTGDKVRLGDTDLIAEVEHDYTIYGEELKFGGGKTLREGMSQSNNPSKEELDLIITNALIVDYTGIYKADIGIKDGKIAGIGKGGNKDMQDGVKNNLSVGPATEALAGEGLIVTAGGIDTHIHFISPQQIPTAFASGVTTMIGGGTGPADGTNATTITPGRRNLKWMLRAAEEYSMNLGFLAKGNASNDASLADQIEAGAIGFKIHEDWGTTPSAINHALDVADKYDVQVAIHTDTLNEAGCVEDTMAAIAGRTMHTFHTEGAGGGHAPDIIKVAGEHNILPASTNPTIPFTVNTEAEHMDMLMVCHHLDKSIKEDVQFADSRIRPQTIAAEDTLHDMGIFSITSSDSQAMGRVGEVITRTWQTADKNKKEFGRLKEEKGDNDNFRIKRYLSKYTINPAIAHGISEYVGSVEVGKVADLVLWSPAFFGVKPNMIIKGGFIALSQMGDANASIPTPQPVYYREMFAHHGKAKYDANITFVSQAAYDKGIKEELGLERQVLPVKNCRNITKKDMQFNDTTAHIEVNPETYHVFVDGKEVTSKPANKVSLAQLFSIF
Sequence of H. pylori ATCC 43504 urease (P14916 whole entry partner): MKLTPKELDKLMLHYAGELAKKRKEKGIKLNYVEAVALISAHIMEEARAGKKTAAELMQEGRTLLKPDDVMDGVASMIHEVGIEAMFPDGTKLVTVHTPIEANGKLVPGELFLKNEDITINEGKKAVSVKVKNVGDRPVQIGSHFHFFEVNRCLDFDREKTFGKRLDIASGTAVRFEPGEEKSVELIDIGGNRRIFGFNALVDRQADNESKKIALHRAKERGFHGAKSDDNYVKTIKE

In the case of `O=c1cc(-c2ccc(O)c(O)c2)oc2cc(O)cc(O)c12` [LUT, luteolin], the MIC in the series with H. pylori ATCC 43504 [1], with H. pylori ATCC 51932, in the series with H. pylori OX.22, in the series with H. pylori OX.63 (setting [12]), against H. pylori OX.64 (setting [13]) and against H. pylori OX.67 (setting [14]) was 125 µg/mL (≈ 437 µM) throughout. In addition, the MIC (in the series with H. pylori OX.83 (setting [15]); in [2] (ATCC51932)) was 125 µg/mL (≈ 437 µM) throughout. In addition, the minimum bactericidal concentration (MBC) against H. pylori ATCC 43504 [1], in the series on H. pylori ATCC 51932, in the series with H. pylori OX.22, in the series with H. pylori OX.63 (Helicobacter pylori), in the series with H. pylori OX.64 (Helicobacter pylori) and in the series with H. pylori OX.67 (Helicobacter pylori) was 1250 µg/mL (≈ 4370 µM) each time. Further, the MBC (against H. pylori OX.83 (Helicobacter pylori); in series [2]) was 1250 µg/mL (≈ 4370 µM) throughout. Moreover, the reduction of viability in the series on H. pylori ATCC 43504 [3] (four times the MIC, 12 h) is given as approximately 3 log10. Further, in series [4] (at test concentrations (sub-MICs)), the antibiofilm activity entry was “did not show antibiofilm activity”. Moreover, the entries for the “conversion to the coccoid form” value in the series on H. pylori ATCC 43504 [5] (500 mg/L) and in the series on H. pylori ATCC 43504 [5] (1000 mg/L) were 14.7% and 87.5%, respectively. Further, the CC50 at 48 h in [6] was 8.64 µg/mL (≈ 30.2 µM); in series [7], 5.12 µg/mL (≈ 17.9 µM); in series [8], 8.36 µg/mL (≈ 29.2 µM); in series [9], 49.8 µg/mL (≈ 174 µM); in series [10], 5.12 to 49.8 µg/mL (≈ 17.9 to 174 µM). Moreover, in series [11], the IC50 was found to be 402 µM. In addition, the “slope ± SE” value in series [11] stood at 2.16 ± 0.080.

On to `O=c1c(O)c(-c2cc(O)c(O)c(O)c2)oc2cc(O)cc(O)c12` [MCT, myricetin], for which the MIC with H. pylori ATCC 43504 [1], with H. pylori ATCC 51932, in the series on H. pylori OX.22, against H. pylori OX.63 (setting [12]), in the series with H. pylori OX.64 (setting [13]) and in the series with H. pylori OX.67 (setting [14]) was 150 µg/mL (≈ 471 µM) throughout. Besides, the MIC (in the series with H. pylori OX.83 (setting [15]); in [2] (ATCC51932)) was 150 µg/mL (≈ 471 µM) in each case. Also, the MBC against H. pylori ATCC 43504 [1], in the series on H. pylori ATCC 51932, against H. pylori OX.22, in the series on H. pylori OX.63 (Helicobacter pylori), against H. pylori OX.64 (Helicobacter pylori) and in the series with H. pylori OX.67 (Helicobacter pylori) was 1250 µg/mL (≈ 3930 µM) throughout. Further, the MBC (against H. pylori OX.83 (Helicobacter pylori); in series [2]) was 1250 µg/mL (≈ 3930 µM) in each case. For the same molecule, the reduction of viability in the series with H. pylori ATCC 43504 [3] (at the MIC, 24 h) is reported as approximately 2.7 log10; in the series with H. pylori ATCC 43504 [3] (eight times the MIC, 36 h) it was approximately 4.2 log10. Also, the “reduction of biofilm formation” value in series [4] (1/2 × MIC (NRG 50 mg/L, MCT 75 mg/L)) is reported as 39.5%. The “conversion to the coccoid form” value is given as 15% in the series on H. pylori ATCC 43504 [5] (500 mg/L) and 79% with H. pylori ATCC 43504 [5] (1000 mg/L). For the same molecule, the CC50 at 48 h in series [6] was 31.7 µg/mL (≈ 99.6 µM); in [7], 7.61 µg/mL (≈ 23.9 µM); in series [8] it was 36.8 µg/mL (≈ 116 µM); in series [9], 76.1 µg/mL (≈ 239 µM); in series [10] it was 7.61 to 76.1 µg/mL (≈ 23.9 to 239 µM). It took 63 µM to reach half-maximal inhibition in series [11] (IC50). For the same molecule, the “concentration of complete inhibition of urease” value in [11] (Figure 5) was found to be 0.402 mM. The “slope ± SE” value in [11] was 2.26 and 2.26 ± 0.070.

Consider `CC1(C)S[C@@H]2[C@H](NC(=O)[C@H](N)c3ccc(O)cc3)C(=O)N2[C@H]1C(=O)O` [amoxicillin], for which the MIC in the series on H. pylori ATCC 43504 [1] turned out to be 0.031 µg/mL (≈ 0.0848 µM); against H. pylori ATCC 51932 it was 0.063 µg/mL (≈ 0.172 µM); with H. pylori OX.22, 0.063 µg/mL (≈ 0.172 µM); in the series with H. pylori OX.63 (setting [12]) it was 0.063 µg/mL (≈ 0.172 µM); against H. pylori OX.64 (setting [13]) it was 0.031 µg/mL (≈ 0.0848 µM); in the series with H. pylori OX.67 (setting [14]), 0.031 µg/mL (≈ 0.0848 µM). The MIC with H. pylori OX.83 (setting [15]) is 0.063 µg/mL (≈ 0.172 µM). Besides, the MBC in the series with H. pylori ATCC 43504 [1] is 0.063 µg/mL (≈ 0.172 µM); in the series on H. pylori ATCC 51932 it was 0.125 µg/mL (≈ 0.342 µM); against H. pylori OX.22, 0.25 µg/mL (≈ 0.684 µM); against H. pylori OX.63 (Helicobacter pylori), 0.25 µg/mL (≈ 0.684 µM); in the series with H. pylori OX.64 (Helicobacter pylori) it was 0.125 µg/mL (≈ 0.342 µM); with H. pylori OX.67 (Helicobacter pylori) it was 0.125 µg/mL (≈ 0.342 µM). The same molecule yielded an MBC against H. pylori OX.83 (Helicobacter pylori) of 0.25 µg/mL (≈ 0.684 µM).

For the molecule `CC[C@H]1OC(=O)[C@H](C)[C@@H](O[C@H]2C[C@@](C)(OC)[C@@H](O)[C@H](C)O2)[C@H](C)[C@@H](O[C@@H]2O[C@H](C)C[C@H](N(C)C)[C@H]2O)[C@](C)(O)C[C@@H](C)CN(C)[C@H](C)[C@@H](O)[C@]1(C)O` [azithromycin], the minimum inhibitory concentration (MIC) against H. pylori ATCC 43504 [1] was 0.5 µg/mL (≈ 0.668 µM); in the series on H. pylori ATCC 51932, 0.5 µg/mL (≈ 0.668 µM); in the series with H. pylori OX.22, 0.5 µg/mL (≈ 0.668 µM); in the series with H. pylori OX.63 it was 32 µg/mL (≈ 42.7 µM); against H. pylori OX.63 (setting [12]), 32 to 64 µg/mL (≈ 42.7 to 85.4 µM); against H. pylori OX.64, 16 µg/mL (≈ 21.4 µM). Also, the minimum inhibitory concentration (MIC) in the series on H. pylori OX.64 (setting [13]) is 16 to 32 µg/mL (≈ 21.4 to 42.7 µM); with H. pylori OX.67, 32 µg/mL (≈ 42.7 µM); against H. pylori OX.67 (setting [14]), 64 µg/mL (≈ 85.4 µM); against H. pylori OX.83 it was 32 µg/mL (≈ 42.7 µM); in the series on H. pylori OX.83 (setting [15]), 64 µg/mL (≈ 85.4 µM); in [2], 16 to 32 µg/mL (≈ 21.4 to 42.7 µM). Also, the MBC was found to be 1 µg/mL (≈ 1.34 µM) in the series with H. pylori ATCC 43504 [1]; 1 µg/mL (≈ 1.34 µM) in the series with H. pylori ATCC 51932; 1 µg/mL (≈ 1.34 µM) against H. pylori OX.22; 128 µg/mL (≈ 171 µM) against H. pylori OX.63 (Helicobacter pylori); 128 µg/mL (≈ 171 µM) in the series with H. pylori OX.64 (Helicobacter pylori); 128 µg/mL (≈ 171 µM) against H. pylori OX.67 (Helicobacter pylori). Besides, the MBC with H. pylori OX.83 (Helicobacter pylori) came out at 128 µg/mL (≈ 171 µM).

A word on the MIC: it is the lowest concentration found to suppress growth. The low end stands for greater potency, the high end for weaker potency. The MBC is the lowest tested concentration that kills the bacteria rather than only halting them. Read a high MBC as less potent killing. The CC50 is the concentration at which the toxic effect on the cells reaches its halfway point. Low values mean greater toxicity to the cells, high ones lower toxicity to the cells. A word on the IC50: it is the concentration that inhibits the measured activity by half. A lower IC50 goes with inhibition by little substance.

Source of the values: PMC7439261 (ACS Omega, 2020).
